Bioassay records from PubChem.
This is a sample that favours compounds with a hit; in the whole collection about 29% have one here.
CYP2C19 inh – blockers of cytochrome P450 2C19 activity – biochemical, luminescence, ADME assay, primary screen | P33261 | CYP2C19 Supersomes, luciferin-H EGE luminescence, 30 min | inhibition, % at 5 µM | 96,000 compounds, 21% hits | AID 778, 2007;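 active means CYP2C19 inhibition above a set limit at 5 µM in the primary screen, cut at about 50% in these data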;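 further: plate controls were negative control wells for no effect and 2.5 mM tranylcypromine positive control for full effect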
Target sequence (P33261 whole entry, looked up): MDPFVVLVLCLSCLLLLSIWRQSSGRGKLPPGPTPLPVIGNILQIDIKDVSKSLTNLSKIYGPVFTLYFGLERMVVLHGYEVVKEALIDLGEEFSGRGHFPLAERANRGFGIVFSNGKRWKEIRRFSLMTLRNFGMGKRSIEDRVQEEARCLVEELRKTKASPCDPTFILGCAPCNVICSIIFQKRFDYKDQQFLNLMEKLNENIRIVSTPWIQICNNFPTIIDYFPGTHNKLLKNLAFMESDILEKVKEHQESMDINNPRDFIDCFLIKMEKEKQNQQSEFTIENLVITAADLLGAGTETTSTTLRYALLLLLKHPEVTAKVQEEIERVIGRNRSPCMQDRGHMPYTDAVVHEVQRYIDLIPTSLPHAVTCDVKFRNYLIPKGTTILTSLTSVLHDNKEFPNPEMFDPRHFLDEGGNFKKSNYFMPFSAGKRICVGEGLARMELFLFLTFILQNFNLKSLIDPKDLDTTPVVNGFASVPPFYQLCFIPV
Ecoli WT expand – growth inhibitors of wild-type E. coli, primary screen, strain BW25113, expanded library, OD600; OD600 absorbance; growth inhibition, % at 100 µM; 98,000 compounds, 0.15% hits; AID 710, 2007;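 active means growth inhibition above about 50% at one test dose, limit read from the data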;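 further: growth measured after 20 h incubation at 37 °C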
CYP2C9 inhib – blockers of cytochrome P450 2C9 activity – biochemical, luminescence, ADME assay, primary screen; CYP2C9 Supersomes, luciferin-H conversion; inhibition, % at 5 µM; 96,000 compounds, 20% hits; AID 777, 2007;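 active means blocking of liver enzyme CYP2C9 beyond about 50% at 5 µM, limit read from the data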
tolC growth inh – growth inhibitors of E. coli tolC mutant, primary screen, strain BW25113 ΔtolC::kan, 384-well; growth inhibition, % at 10 µM (by protocol); OD615; 65,000 compounds, 2.2% hits;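 active means growth inhibition at or above a cutoff equal to the mean over every tested compound plus 3 SD, cut at about 60% in these data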;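 further: growth measured after 20 h incubation at 37 °C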
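Material: E. coli BW25113 ΔtolC::kan, tolC deletion mutant strain. Measure: percent growth inhibition. Schedule: 37 °C, 20 h exposure. Doses: single-point testing at 10 µM. Signal: A615 absorbance measurement. Buffer or medium: kanamycin-containing LB broth (50 µg/mL).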
CYP2C9 activ – human CYP2C9 activators, primary screen, biochemical, luminescence; Cytochrome P450 2C9 (Homo sapiens), P11712; recombinant CYP2C9, luciferin-H conversion; active compounds read high; factor 1 = untreated enzyme, 0 = blocked; activation factor at 5 µM; 96,000 compounds, 1.4% hits; AID 1024, 2008;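 active means activation factor of 2 or more for CYP2C9 at a 5 µM dose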;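 further: 0 = sulfaphenazole-blocked wells and 1 = vehicle-only wells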
CYP2C19 activ – human CYP2C19 activators, primary screen, biochemical, luminescence; Cytochrome P450 2C19 (Homo sapiens), P33261; recombinant CYP2C19, luciferin-H EGE luminescence; active compounds read high; 0 = fully inhibited enzyme, 1 = untreated enzyme; activation factor at 5 µM; 96,000 tested, under 10 active;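 active means activation factor of at least 2 at 5 µM in the primary screen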;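 further: 0 = wells with 2.5 mM tranylcypromine and 1 = vehicle-only wells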
* = called active by the depositor; x = no result given.

SMILES | CYP2C19 inh | Ecoli WT expand | CYP2C9 inhib | tolC growth inh | CYP2C9 activ | CYP2C19 activ
CC1(C(=O)O)CCC(C(=O)NC2CCCCC2)C1(C)C (stereo unspecified) | -2 | -5 | -7 | x | 1.1 | 1
COC(=O)CS(=O)(=O)c1nnc([C@H](Cc2ccccc2)NC(=O)OC(C)(C)C)o1 | 84* | -1 | 77* | -6 | 0.2 | 0.2
CCOC(=O)CNC(=O)c1cn(CC(C)C)c(=O)c2cc(OC)c(OC)cc12 | x | x | x | 9 | x | x
CCOC(=O)C1CCN(C(=O)c2cc(OCC)c(OCC)c(OCC)c2)CC1 | 22 | -2 | 32 | 2 | 0.7 | 0.8
CC1CCN(C(=O)c2ccc(NC(=O)C3CCCO3)cc2)CC1 (stereo unspecified) | -2 | -4 | 10 | -17 | 0.9 | 1
Cc1nnc(SCCCN2C(=O)c3ccccc3C2=O)o1 | 60* | 4 | 28 | -16 | 0.7 | 0.4
Cc1cccc(NC(=O)c2sc(Cl)nc2-c2ccccc2)c1 | 91* | -10 | 54* | x | 0.5 | 0.1
COc1ccc(CCNC(=O)CSc2nnnn2-c2ccccc2OC)cc1OC | 32 | 5 | 29 | 1 | 0.7 | 0.7
O=C(NCc1cccs1)c1ccncc1 | 23 | 8 | 27 | -1 | 0.7 | 0.8
O=c1oc2ccccc2n1CCCCCn1c(=O)oc2ccccc21 | 84* | 10 | -21 | 3 | 1.2 | 0.2
COc1ccc(OC)c(C2NC(=O)c3sc(=S)n(-c4ccccc4)c3N2)c1 (stereo unspecified) | 57* | 1 | 62* | 8 | 0.4 | 0.4
COc1ccccc1-c1noc(CCC(=O)Nc2cc(C(F)(F)F)ccc2Cl)n1 | 68* | -5 | -44 | 0 | 1.4 | 0.3
Cn1c(-c2c(N)n(CCCc3ccccc3)c3nc4ccccc4nc23)nc2ccccc21 | 36 | -20 | 46 | x | 0.5 | 0.6
COC(=O)C1=C(C)N(c2ccc(C)cc2)/C(=C/c2cccs2)C1=O | 6 | -5 | 43 | x | 0.6 | 0.9
O=C(Nc1cccc(S(=O)(=O)c2cccc(NC(=O)C3CC3)c2)c1)C1CC1 | 99* | 10 | 60* | 94* | 0.4 | 0
CC(=O)CCc1c(C)c2cc(C)ccc2[nH]c1=O | 10 | 7 | -27 | 3 | 1.3 | 0.9
O=C(c1cc(-c2ccccc2)nc2ccccc12)N1CCN(c2ccccn2)CC1 | 37 | -14 | 52* | 25 | 0.5 | 0.6
COc1ccc(S(=O)(=O)N2CCCCC2)cc1C(C)C | 31 | 2 | 22 | 43 | 0.8 | 0.7
CCCC(=O)Oc1ccccc1C1SCc2cc(C)c(C)cc2CS1 | -4 | -2 | 10 | x | 0.9 | 1
O=S(=O)(c1ccccc1)N1CCN(S(=O)(=O)c2ccccc2)C1 | 94* | 6 | 67* | 0 | 0.3 | 0.1
CCCOP(=O)(c1ccc(N(C)C)cc1)C(O)c1cccnc1 (stereo unspecified) | -7 | 3 | -10 | x | 1.1 | 1.1
CC(C)C[C@H](NC(=O)OC(C)(C)C)c1nnc(SCC(=O)Nc2ccc(Br)cc2)o1 | 65* | -2 | 24 | -14 | 0.8 | 0.3
CCOc1ccc(N(Cc2cc3ccc(C)cc3[nH]c2=O)S(C)(=O)=O)cc1 | 11 | -3 | 4 | x | 1 | 0.9
COc1ccc(-n2c(SC(CN3CCCCC3)CN3CCCC3=O)nc3ccccc3c2=O)cc1 (stereo unspecified) | 61* | -12 | 65* | x | 0.3 | 0.4
Cc1ccc(NC(=O)C2CCN(S(=O)(=O)c3cccc4cccnc34)CC2)nc1 | 68* | 1 | -46 | 4 | 1.5 | 0.3
SMILES | CYP2C19 inh | Ecoli WT expand | CYP2C9 inhib | tolC growth inh | CYP2C9 activ | CYP2C19 activ
COc1ccc(N(CC(=O)NCC2CCCO2)S(=O)(=O)c2ccc(C)cc2)cc1OC (stereo unspecified) | -24 | 2 | 55* | x | 0.4 | 1.2
Cc1cccc(NC(=O)CSc2nc(-c3ccccc3)c(C#N)c(=O)[nH]2)c1C | 41 | -1 | 93* | x | 0.1 | 0.6
O=C(O)C(Cc1ccccc1)NS(=O)(=O)c1ccc2c(c1)OCCO2 (stereo unspecified) | 15 | 6 | -2 | x | 1 | 0.8
Cc1cn2c(-c3cccnc3)nnc2s1 | -10 | -1 | -14 | -10 | 1.1 | 1.1
Cc1ccc(S(=O)(=O)NCC(=O)N(CC(=O)NCC2CCCO2)C2CCCC2)cc1 (stereo unspecified) | 14 | 4 | 22 | -13 | 0.8 | 0.9
O=C(Nc1nc2ccc(S(=O)(=O)N3CCCC3)cc2s1)c1cccs1 | 0 | -8 | 29 | 0 | 0.7 | 1
CCOC(=O)c1c(C)[nH]c(C(=O)OCc2c(C)noc2C)c1C | 50* | -7 | 80* | 10 | 0.2 | 0.5
O=C(CSCC(=O)c1ccccc1)Nc1ccccc1Cl | 68* | 18 | 1 | x | 1 | 0.3
CC(C)Cc1cc(C(=O)NCc2cccs2)no1 | 80* | 5 | 36 | 2 | 0.6 | 0.2
CC1CC(Nc2ccccc2)=CC(=O)O1 (stereo unspecified) | 11 | 9 | 7 | x | 0.9 | 0.9
COc1ccc(NC(=O)C2CCCN(S(=O)(=O)c3ccc4c(c3)oc(=O)n4C)C2)cc1OC (stereo unspecified) | 55* | -8 | 31 | x | 0.7 | 0.5
Cc1cc(OC(=O)c2ccccc2Br)cc(=O)n1C | 6 | -1 | -30 | x | 1.3 | 0.9
CCCCn1c(SCC(=O)Nc2cc(NC(=O)c3ccco3)ccc2C)nc2ccccc2c1=O | 72* | 1 | 75* | 5 | 0.3 | 0.3
COc1cccc(C(=O)N2CCCC(c3nc(-c4cccs4)no3)C2)c1 (stereo unspecified) | 86* | 3 | 68* | 14 | 0.3 | 0.1
Cc1ccc(SCCNC(=O)CN2C(=O)c3ccccc3S2(=O)=O)cc1 | 61* | -12 | 79* | 6 | 0.2 | 0.4
NC(=O)c1ccc(C(F)(F)F)n(Cc2cccc(Cl)c2)c1=O | 56* | 4 | 25 | x | 0.7 | 0.4
Cc1nn2c(=O)nc3sc4c(c3c2[nH]c1=O)CCCC4 | x | x | x | -48 | x | x
Cc1ccc(CNC(=O)C(C)OC(=O)c2ccco2)cc1 (stereo unspecified) | 72* | -8 | 55* | -26 | 0.4 | 0.3
CCc1ccc(CN(C)CCc2ccccn2)cc1 | 89* | -6 | 21 | 4 | 0.8 | 0.1
C/C(N)=C(/C#N)C(=O)CSc1ncnc2ccccc12 | 71* | -5 | 2 | 1 | 1 | 0.3
COc1cccc(-c2nc(=S)c3c(n2CCCO)CCCC3)c1 | -3 | -2 | -1 | -12 | 1 | 1
C=CCNCCCCOc1c(Cl)cc(C)cc1Br | 57* | 20 | -10 | x | 1.1 | 0.4
CC1(C)C(=O)OC(C(=O)c2ccccc2)C(C)(C)C1=O (stereo unspecified) | 91* | -4 | 58* | -8 | 0.4 | 0.1
